Measured values published in ChEMBL document CHEMBL2040716, “Discovery of a new antileishmanial hit in 8-nitroquinoline series” (Eur J Med Chem, 2012).

Tests used:
[1] = Cytotoxicity against mouse J774A1 cells after 72 hrs by MTT assay; type: cell-based, J774.A1
In short: (§1)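 Cells plated in RPMI with 10% FBS, L-glutamine, penicillin/streptomycin at 37 °C, 6% CO2. After 24 h, a range of compound concentrations was added for 72 h. Wells checked for precipitate; MTT for 2 h at 37 °C; formazan dissolved in DMSO; A570 with 630 nm reference. Viability as % of untreated control; CC50 from dose-response curve, mean of two independent experiments.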

Leishmania infantum = experiment: Antileishmanial activity against Leishmania infantum MCAN/ES/98/LLM-877 promastigotes after 72 hrs by MTT assay; type: functional, organism-based; conditions: MCAN/ES/98/LLM-877, 72 h
[2] = Cytotoxicity against human HepG2 cells after 72 hrs by MTT assay; type: cell-based; in short: as §1
Leishmania donovani [3] = experiment: Antileishmanial activity against Leishmania donovani MHOM/IN/00/DEVI amastigotes infected in mouse J774A.1 cells after 120 hrs by Giemsa staining-based microscopic analysis; conditions: J774.A1, 120 h
Leishmania donovani [4] = experiment: Antileishmanial activity against Leishmania donovani MHOM/IN/00/DEVI promastigotes after 72 hrs by MTT assay; type: functional, organism-based
In short: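 Late log-phase promastigotes in Schneider's medium with 20% FCS, 2 mM L-glutamine, penicillin/streptomycin, at 10^6 parasites/mL. Compounds in DMSO (final <0.5% v/v) over a concentration range, in duplicate, 72 h at 27 °C. MTT 0.5 mg/mL added for 6 h at 27 °C; pellet dissolved in DMSO; A570. IC50 by non-linear regression versus control; mean of two independent experiments.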

[5] = Selectivity index, ratio of CC50 for mouse J774A1 cells to IC50 for Leishmania donovani MHOM/IN/00/DEVI promastigotes; type: functional, J774.A1
In short: (§2)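 SI computed as CC50 (HepG2 or J774) divided by L. donovani promastigote IC50. Both values come from the MTT assays above, each the mean of two independent experiments.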

[6] = Selectivity index, ratio of CC50 for human HepG2 cells to IC50 for Leishmania donovani MHOM/IN/00/DEVI promastigotes; type: functional; in short: as §2
Toxoplasma gondii = experiment: Antitoxoplasmic activity against Toxoplasma gondii PRU tachyzoites infected in human HFF cells assessed as beta-galactosidase activity after 72 hrs by colorimetric assay; type: functional, cell-based
In short: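 HFF monolayers grown to confluence (3.10^4 cells/well) in RPMI with 10% FCS at 37 °C, 6% CO2. Infected with 1 × 10^4 PRU-β-Gal tachyzoites for 3 h, then compounds (DMSO <0.5% v/v) added in triplicate for 72 h. 1 mM CPRG for 6 h; read at 570 and 630 nm, blanked on uninfected wells. IC50 by non-linear regression; mean of two experiments.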

SMILES | CC50 at 72 h [1] [µM] | IC50 (Leishmania infantum) [µM] | CC50 at 72 h [2] [µM] | IC50 (Leishmania donovani [3]) [µM] | IC50 (Leishmania donovani [4]) [µM] | Ratio CC50/IC50 [5] | Ratio CC50/IC50 [6] | IC50 (Toxoplasma gondii) [µM]
CCCCCCCCCCCCCCCCOP(=O)([O-])OCC[N+](C)(C)C [MILTEFOSINE] | 94.6 | 11.6 | 50.3 | 6.8 |  |  |  | 
O=[N+]([O-])c1cccc2nc(Cl)ccc12 | > 100 |  | > 100 |  | > 50 |  |  | 
O=Cc1ccc2c([N+](=O)[O-])cccc2n1 | 22.8 |  | 92 |  | > 50 | <0.46 | <1.8 | 
O=[N+]([O-])c1cccc2cccnc12 | > 100 |  | > 100 |  | > 50 |  |  | 
O=[N+]([O-])c1cccc2ncccc12 | > 100 |  | > 100 |  | > 50 |  |  | 
N=C(N)c1ccc(OCCCCCOc2ccc(C(=N)N)cc2)cc1 [PENTAMIDINE] | 1 | 8.2 | 2.3 | > 20 | 6 | 0.17 | 0.38 | 
Cc1ccc2cccc([N+](=O)[O-])c2n1 | > 100 |  | > 100 |  | > 50 |  |  | 
O=[N+]([O-])c1ccc2nc(O)ccc2c1 | 83.7 |  | > 100 |  | > 50 | <1.7 |  | 
CCc1nc(N)nc(N)c1-c1ccc(Cl)cc1 [PYRIMETHAMINE] |  |  |  |  |  |  |  | 0.8
Cc1ccc2ccccc2n1 [QUINALDINE] | > 100 |  | > 100 |  | > 50 |  |  | 
COc1cccc2c1C(=O)c1c(O)c3c(c(O)c1C2=O)C[C@@](O)(C(=O)CO)C[C@@H]3O[C@H]1C[C@H](N)[C@H](O)[C@H](C)O1 [DOXORUBICIN] | 0.02 |  |  |  |  |  |  | 
Clc1ccc2ccccc2n1 | > 100 |  | > 100 |  | > 50 |  |  | 
C[C@@H]1[C@H](O)[C@@H](C)/C=C/C=C/C=C/C=C/C=C/C=C/C=C/[C@H](O[C@@H]2O[C@H](C)[C@@H](O)[C@H](N)[C@@H]2O)C[C@@H]2O[C@](O)(C[C@@H](O)C[C@@H](O)[C@H](O)CC[C@@H](O)C[C@@H](O)CC(=O)O[C@H]1C)C[C@H](O)[C@H]2C(=O)O [AMPHOTERICIN B] | 3.1 | 0.05 |  |  | 0.1 |  |  | 
O=[N+]([O-])c1cccc2nc(O)ccc12 | > 100 |  | > 100 |  | > 50 |  |  | 
O=Cc1ccc2ccccc2n1 | 28.8 |  | > 100 |  | > 50 | <0.58 |  | 
c1ccc2ncccc2c1 [QUINOLINE] | > 100 |  | > 100 |  | > 50 |  |  | 
Cc1ccc2cc([N+](=O)[O-])ccc2n1 | > 100 |  | > 100 |  | > 50 |  |  | 
Oc1ccc2ccccc2n1 | > 100 |  | > 100 |  | > 50 |  |  | 
